Measured values reported in ChEMBL document CHEMBL3621047, “Quaternary Indolizidine and Indolizidone Iminosugars as Potential Immunostimulating and Glycosidase Inhibitory Agents: Synthesis, Conformational Analysis, Biological Activity, and Molecular Docking Study” (J Med Chem, 2015).
The source made the active and inactive calls. The calls are words filed in the database; no cut-off is given here.

Legend:
[1] = Inhibition of bovine liver beta-glucosidase using 10 mM p-nitrophenyl-[…]-D-glucopyranoside as substrate; parameters: species or system Bos taurus
[2] = Inhibition of aspergillus niger alpha-galactosidase using 10 mM p-nitrophenyl-alpha-D-galactopyranoside as substrate
Summary of the method: (§1)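 Enzyme (0.1 U/cm3; A. niger α-galactosidase or bovine liver β-galactosidase) was preincubated with inhibitor for 1 h at 37 °C. Substrate was 10 mM p-nitrophenyl α- or β-D-galactopyranoside in 200 mM sodium acetate, reacted 10 min at 37 °C. The reaction was stopped with 200 mM borate pH 9.8 and released p-nitrophenol read at 420 nm. Ki came from Lineweaver–Burk plots; values are the average of five assays.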

Beta-galactosidase = molecular target: T1, Beta-galactosidase (Bos taurus, UniProt Q58D55); experiment: Inhibition of bovine liver beta-galactosidase using 10 mM p-nitrophenyl-beta-D-galactopyranoside as substrate; summary of the method: as §1
T1 sequence (Q58D55 whole entry): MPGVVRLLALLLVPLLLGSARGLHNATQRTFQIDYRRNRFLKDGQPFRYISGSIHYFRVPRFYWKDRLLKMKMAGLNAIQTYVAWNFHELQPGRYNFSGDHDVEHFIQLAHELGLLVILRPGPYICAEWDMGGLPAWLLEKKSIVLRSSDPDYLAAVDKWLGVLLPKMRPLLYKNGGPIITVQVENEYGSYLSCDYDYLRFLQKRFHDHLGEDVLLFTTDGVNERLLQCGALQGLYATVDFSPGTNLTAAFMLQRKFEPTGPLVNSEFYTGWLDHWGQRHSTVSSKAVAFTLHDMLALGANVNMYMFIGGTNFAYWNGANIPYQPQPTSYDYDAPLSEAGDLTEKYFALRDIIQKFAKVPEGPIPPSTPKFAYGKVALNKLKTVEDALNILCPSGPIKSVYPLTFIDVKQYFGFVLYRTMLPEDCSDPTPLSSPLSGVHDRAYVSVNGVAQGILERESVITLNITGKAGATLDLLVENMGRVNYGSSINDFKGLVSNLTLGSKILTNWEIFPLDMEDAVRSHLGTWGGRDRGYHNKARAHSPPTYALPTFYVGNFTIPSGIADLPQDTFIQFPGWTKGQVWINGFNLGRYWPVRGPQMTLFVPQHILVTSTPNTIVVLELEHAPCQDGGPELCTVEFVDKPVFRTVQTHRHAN

Oryza sativa = experiment: Inhibition of rice alpha-glucosidase at 1 mM using 10 mM p-nitrophenyl-alpha-D-glucopyranoside as substrate
Summary of the method: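 Rice α-glucosidase (0.1 U cm−3) was preincubated with compound 1 h at 37 °C. Reaction used 10 mM p-nitrophenyl-α-D-glucopyranoside in 100 mM phosphate pH 6.8, 10 min at 37 °C, stopped with 0.1 M Na2CO3. p-Nitrophenol was read at 420 nm. NI means no 50% inhibition at 1 mM. Ki came from Lineweaver–Burk plots. Average of five assays.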

[3] = molecular target: T2, Alpha-mannosidase (Canavalia ensiformis) (UniProt C0HJB3); experiment: Inhibition of jack bean alpha-mannosidase at 1 mM using 10 mM p-nitrophenyl-alpha-D-mannopyranoside as substrate
T2 sequence (whole entry): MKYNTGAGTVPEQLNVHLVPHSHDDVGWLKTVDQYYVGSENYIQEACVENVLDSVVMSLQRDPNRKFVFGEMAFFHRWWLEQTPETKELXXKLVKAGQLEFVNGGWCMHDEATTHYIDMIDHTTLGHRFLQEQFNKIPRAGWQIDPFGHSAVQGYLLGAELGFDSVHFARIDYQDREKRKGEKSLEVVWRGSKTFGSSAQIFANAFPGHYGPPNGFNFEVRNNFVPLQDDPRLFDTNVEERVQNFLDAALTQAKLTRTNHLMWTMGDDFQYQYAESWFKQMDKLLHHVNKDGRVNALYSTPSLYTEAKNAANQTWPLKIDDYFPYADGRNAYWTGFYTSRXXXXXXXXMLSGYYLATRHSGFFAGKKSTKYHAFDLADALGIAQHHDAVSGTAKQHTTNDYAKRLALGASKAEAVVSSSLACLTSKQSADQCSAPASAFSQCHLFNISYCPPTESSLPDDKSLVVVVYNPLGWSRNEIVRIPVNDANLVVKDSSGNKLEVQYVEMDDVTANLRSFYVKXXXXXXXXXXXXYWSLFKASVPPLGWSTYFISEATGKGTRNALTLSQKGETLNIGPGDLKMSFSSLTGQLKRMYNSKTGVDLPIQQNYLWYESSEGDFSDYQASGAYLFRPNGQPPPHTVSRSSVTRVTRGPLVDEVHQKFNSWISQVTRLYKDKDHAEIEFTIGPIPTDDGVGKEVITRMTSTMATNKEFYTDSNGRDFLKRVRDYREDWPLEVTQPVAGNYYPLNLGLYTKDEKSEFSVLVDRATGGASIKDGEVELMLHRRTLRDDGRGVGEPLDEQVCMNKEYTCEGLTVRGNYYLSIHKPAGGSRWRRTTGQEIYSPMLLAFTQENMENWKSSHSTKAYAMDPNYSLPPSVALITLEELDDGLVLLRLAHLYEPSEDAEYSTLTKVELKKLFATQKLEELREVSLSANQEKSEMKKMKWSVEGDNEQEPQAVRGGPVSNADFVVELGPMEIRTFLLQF
Summary of the method: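 Jack bean α-mannosidase (0.1 U/cm3) was preincubated with inhibitor for 1 h at 37 °C. Substrate was 10 mM p-nitrophenyl α-D-mannopyranoside in 100 mM citrate pH 4.5, reacted 10 min at 37 °C. The reaction was stopped with 200 mM borate pH 9.8 and absorbance read at 420 nm. Ki came from Lineweaver–Burk plots; average of five assays. NI means under 50% inhibition at 1 mM.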

Splenocyte [4] = experiment: Immunostimulating activity in Swiss albino mouse Splenocytes assessed as increase in ConA-induced cell proliferation upto 5 uM after 72 hrs by MTT assay; type: functional, cell-based
Summary of the method: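 Splenocytes (2 × 10^6/well) from Swiss albino mice were treated with Con A (methods give final 10 μg/mL; results give 10 μM), alone or with compound at final 0.5, 1, 2.5 and 5 μM. Incubation was 72 h at 37 °C, 5% CO2, in RPMI with 10% FCS. Readout by MTT, expressed as % of Con A-treated cells (100%); mean ± SEM, n = 5.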

[5] = Cytotoxicity against Swiss albino mouse Splenocytes assessed as cell proliferation at 0.5 to 5 uM after 72 hrs by MTT assay; type: cell-based; settings: splenocyte
Summary of the method: (§2)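 Swiss albino mouse splenocytes (2 × 10^6 cells/well) were treated with Con A alone or with test samples at final 0.5, 1, 2.5 and 5 μM. Con A is given as final 10 μg/mL in methods and 10 μM in text. Cells were held 72 h at 37 °C, 5% CO2, in RPMI with 10% FCS, then read by MTT. Values are % of Con A-treated cells (100%), mean ± SEM, n = 5.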

Splenocyte [6] = experiment: Immunostimulating activity in Swiss albino mouse Splenocytes assessed as decrease in ConA-induced IL-4 secretion at 5 uM by ELISA; type: functional
Splenocyte [7] = experiment: Immunostimulating activity in Swiss albino mouse Splenocytes assessed as increase in IL-6 secretion at 5 uM by ELISA in presence of 10 uM ConA relative to control; type: functional
Summary of the method: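 Supernatants came from splenocytes (2 × 10^6/well) treated with Con A 10 μM plus compound at 5 μM. IL-6 was measured by ELISA: samples 2 h at 37 °C, biotinylated antibody 1 h, then streptavidin–HRP and substrate developed in the dark. Read at 550 nm with 450 nm correction and quantified from an IL-6 standard curve; mean ± SEM, n = 5.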

Splenocyte [8] = experiment: Immunostimulating activity in Swiss albino mouse Splenocytes assessed as increase in ConA-induced IFN-gamma secretion at 5 uM by ELISA; type: functional, cell-based
Summary of the method: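 Splenocyte supernatants (2 × 10^6 cells/well) were collected after 24 h stimulation with Con A 10 μM alone or with compound at 5 μM. Unstimulated cells served as control. IFN-γ was quantified by sandwich ELISA; mean ± SEM, n = 5.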

Splenocyte [9] = experiment: Immunostimulating activity in Swiss albino mouse Splenocytes assessed as ConA-induced cell proliferation > 5 uM after 72 hrs by MTT assay; type: functional, cell-based
Alpha-mannosidase = molecular target: T3, Alpha-mannosidase (Canavalia ensiformis, UniProt C0HJB3); experiment: Inhibition of jack bean alpha-mannosidase using 10 mM p-nitrophenyl-alpha-D-mannopyranoside as substrate
T3 sequence (C0HJB3 whole entry): T2 sequence (whole entry)
Summary of the method: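 Jack bean α-mannosidase (0.1 U cm−3) was preincubated with compound 1 h at 37 °C. Reaction used 10 mM p-nitrophenyl-α-D-mannopyranoside in 100 mM citrate pH 4.5, 10 min at 37 °C, stopped with 200 mM borate pH 9.8. Read at 420 nm. IC50 and Ki were determined, Ki from Lineweaver–Burk double-reciprocal plots. Mean of five assays.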

Splenocyte [10] = experiment: Immunostimulating activity in Swiss albino mouse Splenocytes assessed as increase in ConA-induced cell proliferation upto 2.5 uM after 72 hrs by MTT assay; type: functional, cell-based; summary of the method: as §2
Splenocyte [11] = experiment: Immunostimulating activity in Swiss albino mouse Splenocytes assessed as decrease in ConA-induced IL-4 secretion at 2.5 uM by ELISA; type: functional
Summary of the method: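 Supernatants came from Con A-stimulated splenocytes (2 × 10^6 cells/well) with compound at 2.5 or 5 μM. They were spun 2000g for 5 min and stored at −70 °C. IL-4 was measured by ELISA: sample 2 h at 37 °C, then peroxidase conjugate 1 h, substrate developed in the dark. Absorbance was read at 550 nm with 450 nm correction and quantified from an IL-4 standard curve. n = 5.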

Splenocyte [12] = experiment: Immunostimulating activity in Swiss albino mouse Splenocytes assessed as increase in IL-6 secretion at 2.5 uM by ELISA in presence of 10 uM ConA relative to control; type: functional
Summary of the method: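 Splenocytes (2 × 10^6 cells/well) were stimulated with 10 μM Con A plus compound (2.5 or 5 μM). Supernatant IL-6 was measured by sandwich ELISA: sample 2 h at 37 °C, biotinylated antibody 1 h, streptavidin–HRP, then substrate in the dark. Absorbance was read at 550 nm with 450 nm correction against an IL-6 standard curve. Mean ± SEM, n = 5.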

Splenocyte [13] = experiment: Immunostimulating activity in Swiss albino mouse Splenocytes assessed as increase in ConA-induced IFN-gamma secretion at 2.5 uM by ELISA; type: functional, cell-based
Summary of the method: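 IFN-γ was measured by ELISA in supernatants of splenocytes (2 × 10^6 cells/well). Cells were unstimulated, stimulated with Con A (10 μM), or given Con A plus compound (2.5 or 5 μM) for 24 h. Mean ± SEM, n = 5.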

[14] = Inhibition of rice alpha-glucosidase using 10 mM p-nitrophenyl-alpha-D-glucopyranoside as substrate; parameters: species or system Oryza sativa
Summary of the method: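 Rice α-glucosidase (0.1 U cm−3) was preincubated with compound 1 h at 37 °C. Reaction used 10 mM p-nitrophenyl-α-D-glucopyranoside in 100 mM phosphate pH 6.8, 10 min at 37 °C, stopped with 0.1 M Na2CO3. p-Nitrophenol was read at 420 nm. Ki came from Lineweaver–Burk plots. Average of five assays.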

Aspergillus niger = experiment: Inhibition of aspergillus niger alpha-galactosidase at 1 mM using 10 mM p-nitrophenyl-alpha-D-galactopyranoside as substrate
Summary of the method: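 Galactosidase (0.1 U cm−3) was preincubated with compound 1 h at 37 °C. Reaction used 10 mM p-nitrophenyl-α- or β-D-galactopyranoside in 200 mM sodium acetate, 10 min at 37 °C, stopped with 200 mM borate pH 9.8. Read at 420 nm. NI means no 50% inhibition at 1 mM. Five assays averaged.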

| IC50 (Alpha-mannosidase) [µM] | Ki (Alpha-mannosidase) [µM] | Compound | IC50 [1] [µM] | Ki [1] [µM] | IC50 [2] [µM] | Ki [2] [µM] | IC50 (Beta-galactosidase) [µM] | Ki (Beta-galactosidase) [µM] | inhibition (Oryza sativa) [%] | inhibition [3] [%] | Activity (Splenocyte [4]) | Activity [5] | inhibition at 5 µM (Splenocyte [6]) [%] | fold change (FC) (Splenocyte [7]) | Activity (Splenocyte [8]) | Activity (Splenocyte [9]) | Activity (Splenocyte [10]) | inhibition at 2.5 µM (Splenocyte [11]) [%] | fold change (FC) (Splenocyte [12]) | Activity (Splenocyte [13]) | further results |
| --- | --- | --- | --- | --- | --- | --- | --- | --- | --- | --- | --- | --- | --- | --- | --- | --- | --- | --- | --- | --- | --- |
| – | – | OC[C@]12CCCN1C[C@H](O)[C@@H](O)[C@@H]2O | 116 | 95 | 0.13 | 0.09 | 3.6 | 1.5 | < 50 | < 50 | Active | Non-toxic | 31 | 4.1 | Active | inactive | – | – | – | – | – |
| 1.3 | 0.9 | O=C1CC[C@@]2(CO)[C@@H](O)[C@H](O)[C@H](O)CN12 | 46 | 24 | 630 | 68 | 7.2 | 3.1 | < 50 | – | – | Non-toxic | – | – | – | inactive | Active | 34 | 8.2 | Active | – |
| 0.075 | 0.043 | O=C1CC[C@@]2(CO)[C@@H](O)[C@H](O)[C@@H](O)CN12 | 39 | 19 | 130 | 14 | 5.6 | 2.4 | < 50 | – | – | Non-toxic | – | – | – | inactive | Active | 47 | 9 | Active | – |
| – | – | OCCN1C[C@H](O)[C@@H](O)[C@H](O)[C@H]1CO [MIGLITOL] | 342 | 32 | – | – | 200 | 100 | – | < 50 | – | – | – | – | – | – | – | – | – | – | IC50 [14]: 0.1 µM; Ki [14]: 0.06 µM; inhibition (Aspergillus niger): < 50% |
| – | – | OC[C@@]12CCCN1C[C@@H](O)[C@@H](O)[C@@H]2O | 156 | 86 | 0.63 | 0.44 | 1.2 | 0.5 | < 50 | < 50 | Active | Non-toxic | 31 | 3.7 | Active | inactive | – | – | – | – | – |
| – | – | OC[C@@]12CCCN1C[C@H](O)[C@@H](O)[C@@H]2O | 202 | 102 | 0.24 | 0.54 | 2.3 | 1 | < 50 | < 50 | Active | Non-toxic | 34 | 4.4 | Active | inactive | – | – | – | – | – |
